The values below come from ChEMBL document CHEMBL4396972, “Glycyrrhizic acid derivatives as Dengue virus inhibitors” (Bioorg Med Chem Lett, 2019).

Calls of active or inactive are those of the source. No cut-off for these calls is given here.

Data set [1] has as its system dengue virus type 2. Briefly: Antiviral activity against DENV2 16681 infected in African green monkey Vero E6 cells assessed as reduction in virus induced cytopathic effect at 10 uM measured after 96 hrs by reverse phase contrast microscopy. The conditions noted are these: Vero C1008. The format is functional, organism-based. An outline of the steps:
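Vero E6 cells in supporting DMEM infected with DENV2 strain 16681 (MOI 0.01), then treated immediately with compound at 10 μM. After 96 h incubation, cytopathic effect photographed by reverse phase-contrast microscopy and scored semi-quantitatively (−, +, ++, +++) against infected controls.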

Data set [2] deals with dengue virus type 2. Briefly: Antiviral activity against DENV2 16681 infected in African green monkey Vero E6 cells assessed as inhibitory rate of NS4B positive cells at 10 uM measured after 96 hrs incubation by DAPI staining based immunofluorescence method. The format is functional. The conditions noted are these: Dengue virus, 16681, Vero C1008, 96 h. An outline of the steps: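 Vero E6 cells in DMEM infected with DENV2 strain 16681 at MOI 0.01, treated at once with compound (0, 0.1, 1, 10 μM), 96 h. Immunofluorescence with anti-NS4B antibody and DAPI counterstain. Infectivity taken as NS4B-positive cells over DAPI-stained total cells. Inhibitory rate = (1 − NS4B-positive % treated infected / NS4B-positive % mock-treated infected) × 100.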

The test system of data set [3] is Vero C1008. Briefly: Cytotoxicity against African green monkey Vero E6 cells assessed as reduction in survival rate measured after 48 hrs by MTT assay. Format: cell-based. The conditions noted are these: chlorocebus sabaeus, vero c1008, 48 h. The method in brief: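 MTT viability test on Vero E6 cells in DMEM over a range of compound concentrations. CC50 calculated from survival of treated cells relative to mock cells.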
(Tetrazolium assays rely on reduction of a dye to a coloured formazan, in cell work by metabolically active cells.)

Data set [4] deals with dengue virus type 2. Briefly: Antiviral activity against DENV2 16681 infected in African green monkey Vero E6 cells assessed as inhibitory rate of NS4B positive cells measured after 96 hrs incubation by DAPI staining based immunofluorescence method. Format: functional, organism-based. The conditions noted are these: for IC50: Dengue virus, 16681, Vero C1008, 96 h; for inhibition: Vero C1008. An outline of the steps: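 Vero E6 cells in DMEM, infected with DENV2 strain 16681 at MOI 0.01 and treated with compound (0, 0.1, 1, 10 μM; single 10 μM for screening). After 96 h, immunofluorescence with anti-NS4B antibody and DAPI nuclear counterstain. Infectivity = NS4B-positive cells / DAPI-stained cells. Inhibitory rate = (1 − NS4B-positive % treated / NS4B-positive % mock-treated infected) × 100. IC50 derived from NS4B-positive percentages across concentrations.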

Data set [5] deals with dengue virus type 2. Briefly: Antiviral activity against DENV2 16681 infected in African green monkey Vero E6 cells assessed as reduction in virus induced cytopathic effect measured after 96 hrs by reverse phase contrast microscopy. The format is functional, organism-based. To be noted: Vero C1008. The method in brief:
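Vero E6 cells in DMEM infected with DENV2 16681 at MOI 0.01, compound added immediately (screen at 10 μM, then 0, 0.1, 1, 10 μM). Photographed 96 h post infection by phase-contrast microscopy. CPE reduction scored qualitatively (−, +, ++, +++).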
A general note: Damage to the host cells serves as the signal in cytopathic effect assays.

The nature of data set [6]: Therapeutic index, ratio of CC50 for African green monkey Vero E6 cells to IC50 for DENV2 16681 infected in African green monkey Vero E6 cells. To be noted: read-out: Ratio CC50/IC50. Format: toxicity, Vero C1008. An outline of the steps: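 TI = CC50/IC50. CC50 comes from the Vero E6 MTT survival test. IC50 comes from the NS4B-positive cell fraction by immunofluorescence in DENV2 16681-infected Vero E6 cells (MOI 0.01, 96 h, 0–10 μM).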

On to `COC(=O)[C@@]1(C)CC[C@]2(C)CC[C@]3(C)C(=CC(=O)[C@@H]4[C@@]5(C)CC[C@H](O[C@H]6O[C@H](C(=O)NN)[C@@H](O)[C@H](O)[C@H]6O[C@@H]6O[C@H](C(=O)NN)[C@@H](O)[C@H](O)[C@H]6O)C(C)(C)[C@@H]5CC[C@]43C)[C@@H]2C1`, for which the inhibition result in data set [1] was “inactive”.

In the case of `COC(=O)[C@@H](Cc1c[nH]c2ccccc12)NC(=O)[C@H]1O[C@@H](O[C@H]2[C@@H](O[C@H]3CC[C@]4(C)[C@H]5C(=O)C=C6[C@@H]7C[C@@](C)(C(=O)N[C@H](Cc8c[nH]c9ccccc89)C(=O)OC)CC[C@]7(C)CC[C@@]6(C)[C@]5(C)CC[C@H]4C3(C)C)O[C@H](C(=O)N[C@H](Cc3c[nH]c4ccccc34)C(=O)OC)[C@@H](O)[C@@H]2O)[C@H](O)[C@@H](O)[C@@H]1O`, in data set [1], the inhibition result is “inactive”.

With `CC1(C)[C@@H](O[C@H]2O[C@H](C(=O)N[C@@H](Cc3ccccc3)C(=O)O)[C@@H](O)[C@H](O)[C@H]2O[C@@H]2O[C@H](C(=O)N[C@@H](Cc3ccccc3)C(=O)O)[C@@H](O)[C@H](O)[C@H]2O)CC[C@]2(C)[C@H]3C(=O)C=C4[C@@H]5C[C@@](C)(C(=O)N[C@@H](Cc6ccccc6)C(=O)O)CC[C@]5(C)CC[C@@]4(C)[C@]3(C)CC[C@@H]12`, in data set [1], the inhibition entry was “inactive”.

On to `COC(=O)[C@@]1(C)CC[C@]2(C)CC[C@]3(C)C(=CC(=O)[C@@H]4[C@@]5(C)CC[C@H](O[C@H]6O[C@H](C(=O)N/N=C/c7ccncc7)[C@@H](O)[C@H](O)[C@H]6O[C@@H]6O[C@H](C(=O)N/N=C/c7ccncc7)[C@@H](O)[C@H](O)[C@H]6O)C(C)(C)[C@@H]5CC[C@]43C)[C@@H]2C1`, for which the inhibition result in data set [1] was “inactive”.

For `CC1(C)[C@@H](O[C@H]2O[C@H](C(=O)N[C@@H](Cc3ccc(O)cc3)C(=O)O)[C@@H](O)[C@H](O)[C@H]2O[C@@H]2O[C@H](C(=O)N[C@@H](Cc3ccc(O)cc3)C(=O)O)[C@@H](O)[C@H](O)[C@H]2O)CC[C@]2(C)[C@H]3C(=O)C=C4[C@@H]5C[C@@](C)(C(=O)N[C@@H](Cc6ccc(O)cc6)C(=O)O)CC[C@]5(C)CC[C@@]4(C)[C@]3(C)CC[C@@H]12`, the inhibition at 10 µM in data set [2] came out at 68.5%. In addition, in data set [3], the half-maximal cytotoxic concentration (CC50) is above 100 µM. The IC50 in data set [4] turned out to be 2.2 µM. Further, the inhibition result in data set [4] and in data set [5] was “Dose-dependent effect” in each case. Further, the inhibition entry in data set [1] was “Active”. Besides, the selectivity ratio in data set [6] was above 46.5.

Regarding `COC(=O)[C@@H](NC(=O)[C@H]1O[C@@H](O[C@H]2[C@@H](O[C@H]3CC[C@]4(C)[C@H]5C(=O)C=C6[C@@H]7C[C@@](C)(C(=O)N[C@H](C(=O)OC)C(C)C)CC[C@]7(C)CC[C@@]6(C)[C@]5(C)CC[C@H]4C3(C)C)O[C@H](C(=O)N[C@H](C(=O)OC)C(C)C)[C@@H](O)[C@@H]2O)[C@H](O)[C@@H](O)[C@@H]1O)C(C)C`, the inhibition result in data set [1] is “inactive”.

Consider `COC(=O)[C@@H](CC(C)C)NC(=O)[C@H]1O[C@@H](O[C@H]2[C@@H](O[C@H]3CC[C@]4(C)[C@H]5C(=O)C=C6[C@@H]7C[C@@](C)(C(=O)N[C@H](CC(C)C)C(=O)OC)CC[C@]7(C)CC[C@@]6(C)[C@]5(C)CC[C@H]4C3(C)C)O[C@H](C(=O)N[C@H](CC(C)C)C(=O)OC)[C@@H](O)[C@@H]2O)[C@H](O)[C@@H](O)[C@@H]1O`, for which the inhibition at 10 µM in data set [2] is 53.1%. Further, the inhibition entry in data set [1] is “Active”.

Consider `COC(=O)[C@H](Cc1ccccc1)NC(=O)[C@H]1O[C@@H](O[C@H]2[C@@H](O[C@H]3CC[C@]4(C)[C@H]5C(=O)C=C6[C@@H]7C[C@@](C)(C(=O)N[C@@H](Cc8ccccc8)C(=O)OC)CC[C@]7(C)CC[C@@]6(C)[C@]5(C)CC[C@H]4C3(C)C)O[C@H](C(=O)N[C@@H](Cc3ccccc3)C(=O)OC)[C@@H](O)[C@@H]2O)[C@H](O)[C@@H](O)[C@@H]1O`, for which the inhibition entry in data set [1] is “inactive”.

For the molecule `COC(=O)[C@H](CC(C)C)NC(=O)[C@H]1O[C@@H](O[C@H]2[C@@H](O[C@H]3CC[C@]4(C)[C@H]5C(=O)C=C6[C@@H]7C[C@@](C)(C(=O)N[C@@H](CC(C)C)C(=O)OC)CC[C@]7(C)CC[C@@]6(C)[C@]5(C)CC[C@H]4C3(C)C)O[C@H](C(=O)N[C@@H](CC(C)C)C(=O)OC)[C@@H](O)[C@@H]2O)[C@H](O)[C@@H](O)[C@@H]1O`, in data set [1], the inhibition entry was “inactive”.

As for `CC[C@H](C)[C@H](NC(=O)[C@H]1O[C@@H](O[C@H]2[C@@H](O[C@H]3CC[C@]4(C)[C@H]5C(=O)C=C6[C@@H]7C[C@@](C)(C(=O)N[C@H](C(=O)OC)[C@@H](C)CC)CC[C@]7(C)CC[C@@]6(C)[C@]5(C)CC[C@H]4C3(C)C)O[C@H](C(=O)N[C@H](C(=O)OC)[C@@H](C)CC)[C@@H](O)[C@@H]2O)[C@H](O)[C@@H](O)[C@@H]1O)C(=O)OC`, the inhibition entry in data set [1] is “inactive”.

As to `COC(=O)[C@@]1(C)CC[C@]2(C)CC[C@]3(C)C(=CC(=O)[C@@H]4[C@@]5(C)CC[C@H](O[C@H]6O[C@H](C(=O)N/N=C/c7ccc(O)cc7)[C@@H](O)[C@H](O)[C@H]6O[C@@H]6O[C@H](C(=O)N/N=C/c7ccc(O)cc7)[C@@H](O)[C@H](O)[C@H]6O)C(C)(C)[C@@H]5CC[C@]43C)[C@@H]2C1`, the inhibition at 10 µM in data set [2] came out at 32.5%. Also, in data set [1], the inhibition entry is “Active”.

As to `COC(=O)[C@@H](Cc1ccccc1)NC(=O)[C@H]1O[C@@H](O[C@H]2[C@@H](O[C@H]3CC[C@]4(C)[C@H]5C(=O)C=C6[C@@H]7C[C@@](C)(C(=O)N[C@H](Cc8ccccc8)C(=O)OC)CC[C@]7(C)CC[C@@]6(C)[C@]5(C)CC[C@H]4C3(C)C)O[C@H](C(=O)N[C@H](Cc3ccccc3)C(=O)OC)[C@@H](O)[C@@H]2O)[C@H](O)[C@@H](O)[C@@H]1O`, in data set [1], the inhibition result is “inactive”.

For `COC(=O)C[C@H](NC(=O)[C@H]1O[C@@H](O[C@H]2[C@@H](O[C@H]3CC[C@]4(C)[C@H]5C(=O)C=C6[C@@H]7C[C@@](C)(C(=O)O)CC[C@]7(C)CC[C@@]6(C)[C@]5(C)CC[C@H]4C3(C)C)O[C@H](C(=O)N[C@@H](CC(=O)OC)C(=O)OC)[C@@H](O)[C@@H]2O)[C@H](O)[C@@H](O)[C@@H]1O)C(=O)O`, the inhibition at 10 µM in data set [2] amounted to 35.8%. For the same molecule, the inhibition result in data set [1] was “Active”.

Turning to `COC(=O)[C@@]1(C)CC[C@]2(C)CC[C@]3(C)C(=CC(=O)[C@@H]4[C@@]5(C)CC[C@H](O[C@H]6O[C@H](C(=O)N/N=C/c7ccc(N(C)C)cc7)[C@@H](O)[C@H](O)[C@H]6O[C@@H]6O[C@H](C(=O)N/N=C/c7ccc(N(C)C)cc7)[C@@H](O)[C@H](O)[C@H]6O)C(C)(C)[C@@H]5CC[C@]43C)[C@@H]2C1`, the inhibition entry in data set [1] was “inactive”.

In the case of `COC(=O)CCCCCCCCCCNC(=O)[C@H]1O[C@@H](O[C@H]2[C@@H](O[C@H]3CC[C@]4(C)[C@H]5C(=O)C=C6[C@@H]7C[C@@](C)(C(=O)O)CC[C@]7(C)CC[C@@]6(C)[C@]5(C)CC[C@H]4C3(C)C)O[C@H](C(=O)NCCCCCCCCCCC(=O)OC)[C@@H](O)[C@@H]2O)[C@H](O)[C@@H](O)[C@@H]1O`, the inhibition at 10 µM in data set [2] turned out to be 79.5%. Further, the CC50 in data set [3] is above 100 µM. In data set [4], the IC50 was found to be 1.2 µM and the inhibition entry is “Dose-dependent effect”. The inhibition result in data set [1] was “Active”. For the same molecule, in data set [5], the inhibition result is “Dose-dependent effect”. The selectivity ratio in data set [6] was above 80.

For `COC(=O)[C@H](Cc1ccc(O)cc1)NC(=O)[C@H]1O[C@@H](O[C@H]2[C@@H](O[C@H]3CC[C@]4(C)[C@H]5C(=O)C=C6[C@@H]7C[C@@](C)(C(=O)N[C@@H](Cc8ccc(O)cc8)C(=O)OC)CC[C@]7(C)CC[C@@]6(C)[C@]5(C)CC[C@H]4C3(C)C)O[C@H](C(=O)N[C@@H](Cc3ccc(O)cc3)C(=O)OC)[C@@H](O)[C@@H]2O)[C@H](O)[C@@H](O)[C@@H]1O`, the inhibition entry in data set [1] was “inactive”.

Turning to `COC(=O)CC[C@H](NC(=O)[C@H]1O[C@@H](O[C@H]2[C@@H](O[C@H]3CC[C@]4(C)[C@H]5C(=O)C=C6[C@@H]7C[C@@](C)(C(=O)N[C@@H](CCC(=O)OC)C(=O)OC)CC[C@]7(C)CC[C@@]6(C)[C@]5(C)CC[C@H]4C3(C)C)O[C@H](C(=O)N[C@@H](CCC(=O)OC)C(=O)OC)[C@@H](O)[C@@H]2O)[C@H](O)[C@@H](O)[C@@H]1O)C(=O)OC`, the inhibition entry in data set [1] is “inactive”.

The term inhibition denotes how much of the control response was suppressed. Broadly, the CC50 is the concentration that lowers cell viability or growth by half. The term IC50 denotes the concentration needed to halve the response being measured.
